Assays:
Brain [1] = test: Biodistribution in brain of C57BL/6 mouse xenografted with mouse B16F10 cells at 3.7 MBq, iv after 1 hr by gamma-scintillation counting analysis; assay type: ADME, organism-based, B16-F10; conditions: in vivo
Method in brief: (§1)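 1.0 × 10^6 B16F10 cells in PBS injected subcutaneously into the right shoulder of C57BL/6 mice, grown to 0.5 cm (~10 day). Tail-vein injection of about 3.7 MBq (100 μCi) 18F probe in PBS (0.1 M, pH 7.4). Killed at 1.0 or 2.0 h p.i. (n = 4 per group). Tissues excised, weighed and gamma-counted; uptake expressed as %ID/g, mean ± SD.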

Mus musculus [2] = test: Biodistribution in tumor of C57BL/6 mouse xenografted with mouse B16F10 cells at 3.7 MBq, iv after 2 hrs by gamma-scintillation counting analysis; assay type: ADME, organism-based, Neoplasm, B16-F10; conditions: in vivo; method in brief: as §1
Stomach [3] = test: Biodistribution in stomach of C57BL/6 mouse xenografted with mouse B16F10 cells at 3.7 MBq, iv after 1 hr by gamma-scintillation counting analysis; assay type: ADME, organism-based, B16-F10; conditions: in vivo; method in brief: as §1
Mus musculus [4] = test: Biodistribution in lungs of C57BL/6 mouse xenografted with mouse B16F10 cells at 3.7 MBq, iv after 2 hrs by gamma-scintillation counting analysis; assay type: ADME, organism-based, Lung, B16-F10; conditions: in vivo; method in brief: as §1
Nucleic Acid [5] = test: Ratio of drug uptake in tumor to lungs of C57BL/6 mouse xenografted with mouse B16F10 cells at 3.7 MBq, iv after 1 hr by gamma-scintillation counting analysis; assay type: ADME, organism-based, B16-F10; conditions: in vivo
Method in brief: (§2)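 Same subcutaneous B16F10 model and tail-vein dose of about 3.7 MBq (100 μCi), n = 4 per group. Dissection at 1 or 2 h p.i. Gamma-counter %ID/g of tumor divided by that of blood, lung, liver or muscle, given as mean ± SD.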

Intestine [6] = test: Biodistribution in intestine of C57BL/6 mouse xenografted with mouse B16F10 cells at 3.7 MBq, iv after 2 hrs by gamma-scintillation counting analysis; assay type: ADME, organism-based, B16-F10; conditions: in vivo; method in brief: as §1
Pancreas [7] = test: Biodistribution in pancreas of C57BL/6 mouse xenografted with mouse B16F10 cells at 3.7 MBq, iv after 2 hrs by gamma-scintillation counting analysis; assay type: ADME, organism-based, B16-F10; conditions: in vivo; method in brief: as §1
[8] = Drug uptake in tumor of C57BL/6 mouse xenografted with mouse B16F10 cells at 3.7 MBq, iv after 0.5 hrs by PET imaging analysis; assay type: ADME, organism-based, Neoplasm, B16-F10; conditions: in vivo
Method in brief: (§3)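 Static small-animal PET at 0.5, 1 and 2 h after tail-vein injection of ~3.7 MBq (100 μCi) into B16F10-bearing C57BL/6 mice (n = 4 per probe). Isoflurane anesthesia, 5% induction and 2% maintenance in O2. Decay-corrected images. ROI-derived %ID/g assumes 1 g/ml density, without attenuation correction. Mean ± SD.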

Spleen [9] = test: Biodistribution in spleen of C57BL/6 mouse xenografted with mouse B16F10 cells at 3.7 MBq, iv after 2 hrs by gamma-scintillation counting analysis; assay type: ADME, organism-based, B16-F10; conditions: in vivo; method in brief: as §1
Mus musculus [10] = test: Biodistribution in lungs of C57BL/6 mouse xenografted with mouse B16F10 cells at 3.7 MBq, iv after 1 hr by gamma-scintillation counting analysis; assay type: ADME, organism-based, Lung, B16-F10; conditions: in vivo; method in brief: as §1
Pancreas [11] = test: Biodistribution in pancreas of C57BL/6 mouse xenografted with mouse B16F10 cells at 3.7 MBq, iv after 1 hr by gamma-scintillation counting analysis; assay type: ADME, organism-based, B16-F10; conditions: in vivo; method in brief: as §1
Heart [12] = test: Biodistribution in heart of C57BL/6 mouse xenografted with mouse B16F10 cells at 3.7 MBq, iv after 1 hr by gamma-scintillation counting analysis; assay type: ADME, organism-based, B16-F10; conditions: in vivo; method in brief: as §1
Spleen [13] = test: Biodistribution in spleen of C57BL/6 mouse xenografted with mouse B16F10 cells at 3.7 MBq, iv after 1 hr by gamma-scintillation counting analysis; assay type: ADME, organism-based, B16-F10; conditions: in vivo; method in brief: as §1
Kidney [14] = test: Biodistribution in kidney of C57BL/6 mouse xenografted with mouse B16F10 cells at 3.7 MBq, iv after 1 hr by gamma-scintillation counting analysis; assay type: ADME, organism-based, B16-F10; conditions: in vivo; method in brief: as §1
Nucleic Acid [15] = test: Ratio of drug uptake in tumor to muscle of C57BL/6 mouse xenografted with mouse B16F10 cells at 3.7 MBq, iv after 1 hr by gamma-scintillation counting analysis; assay type: ADME, organism-based, B16-F10; conditions: in vivo; method in brief: as §2
Muscle tissue [16] = test: Biodistribution in muscle of C57BL/6 mouse xenografted with mouse B16F10 cells at 3.7 MBq, iv after 2 hrs by gamma-scintillation counting analysis; assay type: ADME, organism-based, B16-F10; conditions: in vivo; method in brief: as §1
Stomach [17] = test: Biodistribution in stomach of C57BL/6 mouse xenografted with mouse B16F10 cells at 3.7 MBq, iv after 2 hrs by gamma-scintillation counting analysis; assay type: ADME, organism-based, B16-F10; conditions: in vivo; method in brief: as §1
Brain [18] = test: Biodistribution in brain of C57BL/6 mouse xenografted with mouse B16F10 cells at 3.7 MBq, iv after 2 hrs by gamma-scintillation counting analysis; assay type: ADME, organism-based, B16-F10; conditions: in vivo; method in brief: as §1
[19] = Drug uptake in tumor of C57BL/6 mouse xenografted with mouse B16F10 cells at 3.7 MBq, iv after 2 hrs by PET imaging analysis; assay type: ADME, organism-based, Neoplasm, B16-F10; conditions: in vivo; method in brief: as §3
Intestine [20] = test: Biodistribution in intestine of C57BL/6 mouse xenografted with mouse B16F10 cells at 3.7 MBq, iv after 1 hr by gamma-scintillation counting analysis; assay type: ADME, organism-based, B16-F10; conditions: in vivo; method in brief: as §1
Nucleic Acid [21] = test: Ratio of drug uptake in tumor to lungs of C57BL/6 mouse xenografted with mouse B16F10 cells at 3.7 MBq, iv after 2 hrs by gamma-scintillation counting analysis; assay type: ADME, organism-based, B16-F10; conditions: in vivo; method in brief: as §2
Liver [22] = test: Biodistribution in liver of C57BL/6 mouse xenografted with mouse B16F10 cells at 3.7 MBq, iv after 2 hrs by gamma-scintillation counting analysis; assay type: ADME, organism-based, B16-F10; conditions: in vivo; method in brief: as §1
[23] = Drug uptake in tumor of C57BL/6 mouse xenografted with mouse B16F10 cells at 3.7 MBq, iv after 1 hr by PET imaging analysis; assay type: ADME, organism-based, Neoplasm, B16-F10; conditions: in vivo; method in brief: as §3
Nucleic Acid [24] = test: Ratio of drug uptake in tumor to blood of C57BL/6 mouse xenografted with mouse B16F10 cells at 3.7 MBq, iv after 2 hrs by gamma-scintillation counting analysis; assay type: ADME, organism-based, B16-F10; conditions: tumour; method in brief: as §2
Bone [25] = test: Biodistribution in bone of C57BL/6 mouse xenografted with mouse B16F10 cells at 3.7 MBq, iv after 1 hr by gamma-scintillation counting analysis; assay type: ADME, organism-based, Bone element, B16-F10; conditions: in vivo; method in brief: as §1
Nucleic Acid [26] = test: Ratio of drug uptake in tumor to liver of C57BL/6 mouse xenografted with mouse B16F10 cells at 3.7 MBq, iv after 1 hr by gamma-scintillation counting analysis; assay type: ADME, organism-based, B16-F10; conditions: in vivo; method in brief: as §2
Heart [27] = test: Biodistribution in heart of C57BL/6 mouse xenografted with mouse B16F10 cells at 3.7 MBq, iv after 2 hrs by gamma-scintillation counting analysis; assay type: ADME, organism-based, B16-F10; conditions: in vivo; method in brief: as §1
Liver [28] = test: Biodistribution in liver of C57BL/6 mouse xenografted with mouse B16F10 cells at 3.7 MBq, iv after 1 hr by gamma-scintillation counting analysis; assay type: ADME, organism-based, B16-F10; conditions: in vivo; method in brief: as §1
Blood [29] = test: Biodistribution in blood of C57BL/6 mouse xenografted with mouse B16F10 cells at 3.7 MBq, iv after 2 hrs by gamma-scintillation counting analysis; assay type: ADME, organism-based, B16-F10; conditions: in vivo; method in brief: as §1
Mus musculus [30] = test: Biodistribution in eye of C57BL/6 mouse xenografted with mouse B16F10 cells at 3.7 MBq, iv after 1 hr by gamma-scintillation counting analysis; assay type: ADME, organism-based, B16-F10; conditions: in vivo; method in brief: as §1
Nucleic Acid [31] = test: Ratio of drug uptake in tumor to muscle of C57BL/6 mouse xenografted with mouse B16F10 cells at 3.7 MBq, iv after 2 hrs by gamma-scintillation counting analysis; assay type: ADME, organism-based, B16-F10; conditions: in vivo; method in brief: as §2
Mus musculus [32] = test: Biodistribution in tumor of C57BL/6 mouse xenografted with mouse B16F10 cells at 3.7 MBq, iv after 1 hr by gamma-scintillation counting analysis; assay type: ADME, organism-based, Neoplasm, B16-F10; conditions: in vivo; method in brief: as §1
Mus musculus [33] = test: Biodistribution in eye of C57BL/6 mouse xenografted with mouse B16F10 cells at 3.7 MBq, iv after 2 hrs by gamma-scintillation counting analysis; assay type: ADME, organism-based, B16-F10; conditions: in vivo; method in brief: as §1
Nucleic Acid [34] = test: Ratio of drug uptake in tumor to blood of C57BL/6 mouse xenografted with mouse B16F10 cells at 3.7 MBq, iv after 1 hr by gamma-scintillation counting analysis; assay type: ADME, organism-based, B16-F10; conditions: tumour; method in brief: as §2
Zone of skin [35] = test: Biodistribution in skin of C57BL/6 mouse xenografted with mouse B16F10 cells at 3.7 MBq, iv after 2 hrs by gamma-scintillation counting analysis; assay type: ADME, organism-based, B16-F10; conditions: in vivo; method in brief: as §1
Nucleic Acid [36] = test: Ratio of drug uptake in tumor to liver of C57BL/6 mouse xenografted with mouse B16F10 cells at 3.7 MBq, iv after 2 hrs by gamma-scintillation counting analysis; assay type: ADME, organism-based, B16-F10; conditions: in vivo; method in brief: as §2
Kidney [37] = test: Biodistribution in kidney of C57BL/6 mouse xenografted with mouse B16F10 cells at 3.7 MBq, iv after 2 hrs by gamma-scintillation counting analysis; assay type: ADME, organism-based, B16-F10; conditions: in vivo; method in brief: as §1
Bone [38] = test: Biodistribution in bone of C57BL/6 mouse xenografted with mouse B16F10 cells at 3.7 MBq, iv after 2 hrs by gamma-scintillation counting analysis; assay type: ADME, organism-based, Bone element, B16-F10; conditions: in vivo; method in brief: as §1
Blood [39] = test: Biodistribution in blood of C57BL/6 mouse xenografted with mouse B16F10 cells at 3.7 MBq, iv after 1 hr by gamma-scintillation counting analysis; assay type: ADME, organism-based, B16-F10; conditions: in vivo; method in brief: as §1
Zone of skin [40] = test: Biodistribution in skin of C57BL/6 mouse xenografted with mouse B16F10 cells at 3.7 MBq, iv after 1 hr by gamma-scintillation counting analysis; assay type: ADME, organism-based, B16-F10; conditions: in vivo; method in brief: as §1
Muscle tissue [41] = test: Biodistribution in muscle of C57BL/6 mouse xenografted with mouse B16F10 cells at 3.7 MBq, iv after 1 hr by gamma-scintillation counting analysis; assay type: ADME, organism-based, B16-F10; conditions: in vivo; method in brief: as §1

## CCN(CC)CCNC(=O)c1cc([18F])ccn1
Brain [1]
  Drug uptake: 0.49 % ID/g
Mus musculus [2]
  Drug uptake: 8.66 % ID/g
Stomach [3]
  Drug uptake: 2.24 % ID/g
Mus musculus [4]
  Drug uptake: 0.59 % ID/g
Nucleic Acid [5]
  Ratio: 8.81
Intestine [6]
  Drug uptake: 0.98 % ID/g
Pancreas [7]
  Drug uptake: 0.44 % ID/g
[8]
  Drug uptake: 9.52 % ID/g
Spleen [9]
  Drug uptake: 0.31 % ID/g
Mus musculus [10]
  Drug uptake: 0.88 % ID/g
Pancreas [11]
  Drug uptake: 1.06 % ID/g
Heart [12]
  Drug uptake: 0.6 % ID/g
Spleen [13]
  Drug uptake: 1.09 % ID/g
Kidney [14]
  Drug uptake: 1.34 % ID/g
Nucleic Acid [15]
  Ratio: 13.12
Muscle tissue [16]
  Drug uptake: 0.2 % ID/g
Stomach [17]
  Drug uptake: 1.64 % ID/g
Brain [18]
  Drug uptake: 0.24 % ID/g
[19]
  Drug uptake: 9.73 % ID/g
Intestine [20]
  Drug uptake: 2.28 % ID/g
Nucleic Acid [21]
  Ratio: 9.46
Liver [22]
  Drug uptake: 1.41 % ID/g
[23]
  Drug uptake: 8.97 % ID/g
Nucleic Acid [24]
  Ratio: 44.33
Bone [25]
  Drug uptake: 11.29 % ID/g
Nucleic Acid [26]
  Ratio: 3.85
Heart [27]
  Drug uptake: 0.37 % ID/g
Liver [28]
  Drug uptake: 2.07 % ID/g
Blood [29]
  Drug uptake: 0.15 % ID/g
Mus musculus [30]
  Drug uptake: 35.96 % ID/g
Nucleic Acid [31]
  Ratio: 27.75
Mus musculus [32]
  Drug uptake: 7.54 % ID/g
Mus musculus [33]
  Drug uptake: 32.45 % ID/g
Nucleic Acid [34]
  Ratio: 28.32
Zone of skin [35]
  Drug uptake: 0.63 % ID/g
Nucleic Acid [36]
  Ratio: 4.16
Kidney [37]
  Drug uptake: 0.69 % ID/g
Bone [38]
  Drug uptake: 10.27 % ID/g
Blood [39]
  Drug uptake: 0.33 % ID/g
Zone of skin [40]
  Drug uptake: 0.73 % ID/g
Muscle tissue [41]
  Drug uptake: 0.6 % ID/g
